Experimental data from ChEMBL document CHEMBL4673255, “Acylated 1H-1,2,4-Triazol-5-amines Targeting Human Coagulation Factor XIIa and Thrombin: Conventional and Microscale Synthesis, Anticoagulant Properties, and Mechanism of Action” (J Med Chem, 2020).

What was measured:
Blood [1] = assay: Anticoagulant activity in human blood assessed as increase in activated partial thromboplastin time at 300 uM incubated for 1 min by aPTT reagent based assay relative to control; format: functional
Method in brief: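 Compounds were tested at 300 µM, and the increase was expressed relative to DMSO. The doubling concentration (EC2×) is the concentration prolonging aPTT twofold. At least triplicate, mean ± SD.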

Coagulation factor X = Coagulation factor X (Homo sapiens, UniProt P00742); assay: Inhibition of human coagulation factor Xa using Boc-Ile-Glu-Gly-Arg-AMC as fluorogenic substrate measured at 1 min interval for 1 hr by fluorometric assay
Blood [2] = assay: Effect on blood coagulation in human blood assessed as increase in prothrombin time at 300 uM incubated for 3 mins followed by CaCl2 addition by PT reagent based assay relative to control; format: ADME, tissue-based; conditions: 0.05 h
Method in brief: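 Clotting was started with PT reagent already containing CaCl2, prewarmed to 37 °C, and clotting time was recorded. Increase is given relative to DMSO; at least triplicate, mean ± SD.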

Coagulation factor XII = molecular target: T1, Coagulation factor XII (Homo sapiens, UniProt P00748); assay: Inhibition of human coagulation factor XIIA using Boc-Gln-Gly-Arg-AMC as fluorogenic substrate measured at 1 min interval for 1 hr by fluorometric assay
T1 sequence (P00748 whole entry): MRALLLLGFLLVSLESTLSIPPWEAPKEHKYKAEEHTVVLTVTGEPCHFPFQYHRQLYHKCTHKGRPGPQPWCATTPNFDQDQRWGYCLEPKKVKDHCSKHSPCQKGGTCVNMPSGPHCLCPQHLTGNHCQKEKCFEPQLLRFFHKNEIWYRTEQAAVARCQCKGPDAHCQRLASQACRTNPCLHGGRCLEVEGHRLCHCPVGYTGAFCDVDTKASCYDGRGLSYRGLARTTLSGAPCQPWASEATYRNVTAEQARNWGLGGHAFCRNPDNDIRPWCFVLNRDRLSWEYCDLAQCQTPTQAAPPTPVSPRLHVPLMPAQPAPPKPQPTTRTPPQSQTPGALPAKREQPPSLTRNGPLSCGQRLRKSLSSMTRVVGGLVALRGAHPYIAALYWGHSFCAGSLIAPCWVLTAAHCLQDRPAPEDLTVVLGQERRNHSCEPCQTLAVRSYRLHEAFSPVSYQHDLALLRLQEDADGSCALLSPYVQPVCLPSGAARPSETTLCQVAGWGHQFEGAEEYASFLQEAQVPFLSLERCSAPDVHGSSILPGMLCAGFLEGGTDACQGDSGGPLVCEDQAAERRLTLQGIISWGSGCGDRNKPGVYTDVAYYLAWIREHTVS

Prothrombin [3] = molecular target: T2, Prothrombin (Homo sapiens, UniProt P00734); assay: Inhibition of human coagulation factor alpha-thrombin using Boc-Val-Pro-Arg-AMC as fluorogenic substrate measured at 1 min interval for 1 hr by fluorometric assay
[4] = Inhibition of porcine trypsin using Z-Gly-Gly-Arg-AMC as fluorogenic substrate measured at 1 min interval for 1 hr by fluorometric assay; parameters: species or system Sus scrofa
[5] = molecular target: T3, Coagulation factor XII (Homo sapiens) (UniProt P00748); assay: Inhibition of human coagulation factor XIIA in presence of Boc-Gln-Gly-Arg-AMC as fluorogenic substrate at 1 uM measured at 1 min interval for 1 hr by fluorometric assay relative to control
T3 sequence (whole entry): T1 sequence (P00748 whole entry)
Method in brief: (§1)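 Screening of crude microscale amide-coupling products. Conversion was measured by 1H NMR and product content normalised to 76 µmol/L in DMSO, then tested at 1 µM and 100 nM in the fluorogenic FXIIa or thrombin assay. A 0-conversion reaction served as blank. Percent inhibition is from triplicates.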

Plasma [6] = assay: (§2) Anticoagulant activity in human platelet-rich plasma assessed as reduction in TF-induced thrombin generation by measuring Tmax of clotting time at 100 uM preincubated for 15 mins followed by TF addition by Z-Gly-Gly-Arg-AMC substrate based calibrated automated thrombography (reference value: 8.1 +/- 0.6 min); format: functional, cell-free
Method in brief: (§3)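 Tissue-factor-triggered homogeneous thrombin generation followed by fluorogenic substrate cleavage. Read-outs: clotting time (T1/2), peak amplitude (Amax, AU/L), time to peak (Tmax) and ETP (AU·min/L). DMSO and buffer served as controls. n = 3, mean ± SD.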

Plasma [7] = assay: as §2, with “amplitude” for “Tmax”, “thrombin peak” for “clotting time”, “63” for “8.1”, “3.7 AU/L)” for “0.6 min)”; format: functional; conditions: 0.25 h; method in brief: as §3
Plasma kallikrein = Plasma kallikrein (Homo sapiens, UniProt P03952); assay: Inhibition of human kallikrein using Mes-dArg-Pro-Arg-AMC as fluorogenic substrate measured at 1 min interval for 1 hr by fluorometric assay
Coagulation factor XI = Coagulation factor XI (Homo sapiens, UniProt P03951); assay: Inhibition of human coagulation factor XIA using Mes-dArg-Pro-Arg-AMC as fluorogenic substrate measured at 1 min interval for 1 hr by fluorometric assay
Plasma [8] = assay: as §2, with “endogenous thrombin potential” for “Tmax of clotting time”, “1203” for “8.1”, “44 AU.min/L)” for “0.6 min)”; format: functional; conditions: 0.25 h; method in brief: as §3
Plasminogen = Plasminogen (Homo sapiens, UniProt P00747); assay: Inhibition of human plasmin using Mes-dArg-Phe-Arg-AMC as fluorogenic substrate measured at 1 min interval for 1 hr by fluorometric assay
[9] = molecular target: Urokinase-type plasminogen activator (Homo sapiens, UniProt P00749); assay: Inhibition of human uPA using Tos-Gly-Pro-Arg-AMC as fluorogenic substrate measured at 1 min interval for 1 hr by fluorometric assay
Plasma [10] = assay: Anticoagulant activity in human platelet-rich plasma assessed as reduction in TF-induced thrombin generation by measuring half life of clotting time at 100 uM preincubated for 15 mins followed by TF addition by Z-Gly-Gly-Arg-AMC substrate based calibrated automated thrombography (Rvb= 3 +/- 0.5 min); format: functional, cell-free; method in brief: as §3
Homo sapiens = species on record: Homo sapiens; assay: Selectivity index, ratio of IC50 for inhibition of human coagulation factor alpha-thrombin using Boc-Val-Pro-Arg-AMC as fluorogenic substrate to IC50 for inhibition of human coagulation factor XIIA using Boc-Gln-Gly-Arg-AMC as fluorogenic substrate incubated for 1 hr by fluorometric assay
[11] = molecular target: T3, Coagulation factor XII (Homo sapiens); assay: Inhibition of human coagulation factor XIIA using Boc-Gln-Gly-Arg-AMC as fluorogenic substrate at 100 nM measured at 1 min interval for 1 hr by fluorometric assay relative to control; method in brief: as §1
Prothrombin [12] = molecular target: T2, Prothrombin; assay: Inhibition of human coagulation factor thrombin using Boc-Val-Pro-Arg-AMC as fluorogenic substrate at 100 nM measured at 1 min interval for 1 hr by fluorometric assay relative to control; method in brief: as §1
[13] = molecular target: T3, Coagulation factor XII (Homo sapiens); assay: Binding affinity to human plasma coagulation factor XIIA assessed as compound-adduct formation by measuring change in molecular mass at molar ratio of 1:20 measured after 4 mins by SEC/ESI-TOF mass spectra analysis; format: cell-free
Method in brief: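 β-FXIIa incubated with inhibitor at a 1:20 molar ratio, then size-exclusion chromatography coupled to ESI-MS to measure the mass of enzyme–inhibitor complexes. Further runs checked complex stability to probe reversibility.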

Sequence of Coagulation factor X (P00742 41-179 limits assumed): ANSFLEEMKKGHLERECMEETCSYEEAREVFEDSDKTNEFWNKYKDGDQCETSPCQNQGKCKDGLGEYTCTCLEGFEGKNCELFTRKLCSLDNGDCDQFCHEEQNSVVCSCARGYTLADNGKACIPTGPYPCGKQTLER
Sequence of Coagulation factor X (P00742 235-488 limits assumed): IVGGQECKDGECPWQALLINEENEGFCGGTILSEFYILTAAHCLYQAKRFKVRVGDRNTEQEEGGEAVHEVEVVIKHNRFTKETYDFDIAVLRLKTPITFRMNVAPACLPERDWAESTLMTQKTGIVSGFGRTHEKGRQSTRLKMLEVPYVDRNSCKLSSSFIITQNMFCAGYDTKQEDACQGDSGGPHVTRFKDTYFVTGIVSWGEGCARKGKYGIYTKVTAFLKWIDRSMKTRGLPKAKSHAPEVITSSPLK
Sequence of Plasminogen (P00747 97-580 limits assumed): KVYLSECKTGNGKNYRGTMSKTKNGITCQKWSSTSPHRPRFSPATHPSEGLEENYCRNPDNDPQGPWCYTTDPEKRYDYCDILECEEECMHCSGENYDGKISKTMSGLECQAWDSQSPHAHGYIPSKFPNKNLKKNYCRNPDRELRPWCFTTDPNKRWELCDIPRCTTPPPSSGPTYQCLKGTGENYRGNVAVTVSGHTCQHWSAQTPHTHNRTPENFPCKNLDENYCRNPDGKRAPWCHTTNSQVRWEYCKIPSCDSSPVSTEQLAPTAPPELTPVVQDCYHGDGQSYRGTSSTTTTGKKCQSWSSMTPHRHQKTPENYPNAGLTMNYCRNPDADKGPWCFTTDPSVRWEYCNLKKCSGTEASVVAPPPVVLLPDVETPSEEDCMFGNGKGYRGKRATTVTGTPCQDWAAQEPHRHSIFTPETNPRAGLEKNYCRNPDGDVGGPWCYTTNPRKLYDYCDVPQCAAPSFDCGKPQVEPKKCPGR
Sequence of Plasminogen (P00747 581-810 limits assumed): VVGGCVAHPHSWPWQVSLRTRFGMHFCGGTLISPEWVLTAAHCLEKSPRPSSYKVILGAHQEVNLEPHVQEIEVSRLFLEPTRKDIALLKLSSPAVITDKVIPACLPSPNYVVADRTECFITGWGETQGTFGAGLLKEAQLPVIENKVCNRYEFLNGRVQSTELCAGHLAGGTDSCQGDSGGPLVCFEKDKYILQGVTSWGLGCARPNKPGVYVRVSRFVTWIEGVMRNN
Sequence of Coagulation factor XI (P03951 19-387 limits assumed): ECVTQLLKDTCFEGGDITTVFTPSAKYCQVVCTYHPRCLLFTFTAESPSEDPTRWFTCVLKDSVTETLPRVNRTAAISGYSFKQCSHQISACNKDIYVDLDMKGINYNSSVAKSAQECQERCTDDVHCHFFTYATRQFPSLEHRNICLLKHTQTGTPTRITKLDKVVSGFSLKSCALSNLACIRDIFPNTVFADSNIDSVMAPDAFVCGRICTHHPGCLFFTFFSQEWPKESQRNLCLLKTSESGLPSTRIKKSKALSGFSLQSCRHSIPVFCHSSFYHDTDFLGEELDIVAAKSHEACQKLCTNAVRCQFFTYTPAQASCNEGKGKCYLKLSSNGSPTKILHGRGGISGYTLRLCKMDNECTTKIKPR
Sequence of Coagulation factor XI (P03951 388-625 limits assumed): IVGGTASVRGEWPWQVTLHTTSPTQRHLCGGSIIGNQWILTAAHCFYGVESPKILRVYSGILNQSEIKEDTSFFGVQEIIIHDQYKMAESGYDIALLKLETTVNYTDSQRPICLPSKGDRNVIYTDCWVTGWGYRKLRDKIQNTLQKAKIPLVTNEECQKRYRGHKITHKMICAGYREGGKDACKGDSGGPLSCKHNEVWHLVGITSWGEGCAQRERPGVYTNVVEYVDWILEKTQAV
Sequence of Plasma kallikrein (P03952 20-390 limits assumed): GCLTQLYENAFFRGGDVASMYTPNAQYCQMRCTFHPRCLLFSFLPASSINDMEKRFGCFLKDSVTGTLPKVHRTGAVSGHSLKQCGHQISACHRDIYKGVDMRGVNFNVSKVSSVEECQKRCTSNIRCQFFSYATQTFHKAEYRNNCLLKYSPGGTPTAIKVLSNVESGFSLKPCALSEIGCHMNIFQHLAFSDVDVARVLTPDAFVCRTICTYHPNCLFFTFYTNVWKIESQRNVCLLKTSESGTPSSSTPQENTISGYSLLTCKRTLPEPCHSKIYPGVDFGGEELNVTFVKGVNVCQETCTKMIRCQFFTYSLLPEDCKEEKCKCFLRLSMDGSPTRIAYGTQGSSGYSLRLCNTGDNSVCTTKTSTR
Sequence of Plasma kallikrein (P03952 391-638 limits assumed): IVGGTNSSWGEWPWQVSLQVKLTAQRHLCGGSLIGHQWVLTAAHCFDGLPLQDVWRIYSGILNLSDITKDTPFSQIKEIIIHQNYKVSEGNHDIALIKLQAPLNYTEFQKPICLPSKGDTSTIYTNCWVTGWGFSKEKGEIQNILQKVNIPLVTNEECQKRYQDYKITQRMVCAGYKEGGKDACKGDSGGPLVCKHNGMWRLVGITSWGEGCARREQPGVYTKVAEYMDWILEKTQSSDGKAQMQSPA

Compound	IC50 (Coagulation factor X) [µM]	Activity (Blood [2]) [%]	IC50 (Coagulation factor XII) [µM]	IC50 (Prothrombin [3]) [µM]	IC50 [4] [µM]	inhibition [5] [%]	Activity (Blood [1]) [%]	other results
Nc1nc(-c2ccccn2)nn1C(=O)c1ccc(C(F)(F)F)cc1	> 5	8	3.21	4.57	> 5	14	40	–
Nc1nc(Nc2cccnc2)nn1C(=O)c1ccccc1	> 5	2	> 5	> 8	> 5	–	1	–
[H]/N=C(/N)c1ccc(NCc2nc3cc(C(=O)N(CCC(=O)O)c4ccccn4)ccc3n2C)cc1 [DABIGATRAN]	–	539	> 33	–	–	–	–	–
Nc1nc(-c2ccncc2)nn1C(=O)C1CCCCC1	> 5	7	> 1	> 5	> 5	–	10	–
Nc1n[nH]c(-c2ccncc2)n1	> 5	1	> 5	> 5	> 5	–	5	–
Nc1n[nH]c(-c2ccccc2)n1	> 5	–	> 5	> 5	> 5	–	–	–
Cc1ccc(S(=O)(=O)n2nc(-c3ccncc3)nc2N)cc1	> 5	2	> 1	> 5	> 5	–	5	–
CCOc1ccc(Nc2nc(N)n(C(=O)c3ccccc3)n2)cc1	> 5	–	> 1	> 5	> 5	–	–	–
Nc1nc(-c2ccccn2)nn1C(=O)C1CCCCC1	> 5	–	> 1	> 5	> 5	11	–	–
Nc1nc(-c2ccccn2)nn1C(=O)c1cccnc1	> 5	–	1.61	0.494	> 5	43	–	–
Nc1n[nH]c(-c2ccccn2)n1	> 5	–	> 5	> 5	> 5	–	–	–
Nc1nc(-c2ccccn2)nn1C(=O)c1ccc([N+](=O)[O-])cc1	> 5	3	5.93	> 5	–	29	35	–
Nc1nc(-c2ccccn2)nn1C(=O)CNC(=O)c1ccccc1	> 5	3	13.2	> 132	> 5	20	-2	–
Nc1nc(-c2ccccn2)nn1C(=O)C1CCOCC1	> 5	–	12.1	> 5	> 5	1	–	–
Nc1nc(-c2ccccn2)nn1C(=O)/C=C/c1ccccc1	> 5	–	9.82	1.56	> 5	21	–	–

More lines, in order of falling IC50 (Coagulation factor XII), values ahead:

IC50 (Coagulation factor X) [µM]	Activity (Blood [2]) [%]	IC50 (Coagulation factor XII) [µM]	IC50 (Prothrombin [3]) [µM]	IC50 [4] [µM]	inhibition [5] [%]	Compound	Activity (Blood [1]) [%]	other results
> 5	–	1.56	> 5	–	43	Nc1nc(-c2ccccn2)nn1C(=O)c1ccccc1[N+](=O)[O-]	–	–
> 5	–	0.968	1.77	> 5	54	Nc1nc(-c2ccccn2)nn1C(=O)c1ccco1	–	–
> 5	16	0.793	0.239	> 5	58	Nc1nc(-c2ccccn2)nn1C(=O)c1ccc(Br)cc1	119	–
> 5	5	0.539	1.24	> 5	–	Nc1nc(-c2ccccc2)nn1C(=O)c1ccccc1	29	–
> 5	8	0.306	0.481	> 5	79	Nc1nc(-c2ccccn2)nn1C(=O)c1ccc(F)cc1	78	–
> 5	14	0.291	0.329	> 5	80	COc1ccc(C(=O)n2nc(-c3ccccn3)nc2N)cc1	108	–
> 5	–	0.21	0.509	> 5	87	Nc1nc(-c2ccccn2)nn1C(=O)Cc1ccccc1	–	–
> 5	6	0.162	0.308	> 5	85	CCc1ccc(C(=O)n2nc(-c3ccccn3)nc2N)cc1	114	–
> 5	–	0.142	3.39	> 5	89	Nc1nc(-c2ccccn2)nn1C(=O)c1ccc(NC(=O)C(F)(F)F)cc1	–	Ratio IC50 (Homo sapiens): 24
> 5	7	0.134	0.421	> 5	96	Nc1nc(-c2ccccn2)nn1C(=O)[C@H]1CCCc2ccccc21	67	inhibition [11]: 70%; inhibition (Prothrombin [12]): 6%; Activity [13]: 158 Da
> 5	2	0.106	0.962	> 5	–	Nc1nc(-c2ccncc2)nn1C(=O)c1ccccc1	80	–
> 5	12	0.093	0.086	> 5	83	Cc1cccc(C(=O)n2nc(-c3ccccn3)nc2N)c1	124	–
> 5	48	0.091	0.057	> 5	92	Cc1ccc(C(=O)n2nc(-c3ccccn3)nc2N)cc1C	227	Tmax (Plasma [6]): 8.8 min; Activity (Plasma [7]): 16.9 AU/L; IC50 (Plasma kallikrein): > 5 µM; IC50 (Coagulation factor XI): > 5 µM; Activity (Plasma [8]): 370 AU.min/L; IC50 (Plasminogen): 25.8 µM; IC50 [9]: 2.94 µM; T1/2 (Plasma [10]): 3.8 min
